The values that follow come from the M2OR odorant receptor database.

Structures are written as SMILES.

Holding throughout (conditions): stereoisomer not certain
In assay [1] the target is T1, Or1m1 (Mus musculus) (UniProt Q8VFM9).
T1 sequence (whole entry): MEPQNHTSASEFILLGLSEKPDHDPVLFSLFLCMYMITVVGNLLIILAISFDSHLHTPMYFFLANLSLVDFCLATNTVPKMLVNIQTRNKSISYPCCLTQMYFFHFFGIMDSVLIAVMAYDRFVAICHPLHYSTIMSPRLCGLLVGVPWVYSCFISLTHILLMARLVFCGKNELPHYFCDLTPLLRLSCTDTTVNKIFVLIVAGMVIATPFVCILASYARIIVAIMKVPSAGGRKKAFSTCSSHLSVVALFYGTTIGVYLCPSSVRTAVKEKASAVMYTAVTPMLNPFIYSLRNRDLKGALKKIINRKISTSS
Put shortly:
(§1)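 Whether a receptor–molecule pair is responsive (active) rests on the original authors' judgment that its measured signal was statistically different from baseline. Pairs without that judgment are non-responsive (inactive). Sources used varied assay methods, commonly transient luciferase assays in mammalian cell lines.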

The target in assay [2] is T2, Or5ar1 (Mus musculus) (UniProt Q8VGS3).
T2 sequence (whole entry): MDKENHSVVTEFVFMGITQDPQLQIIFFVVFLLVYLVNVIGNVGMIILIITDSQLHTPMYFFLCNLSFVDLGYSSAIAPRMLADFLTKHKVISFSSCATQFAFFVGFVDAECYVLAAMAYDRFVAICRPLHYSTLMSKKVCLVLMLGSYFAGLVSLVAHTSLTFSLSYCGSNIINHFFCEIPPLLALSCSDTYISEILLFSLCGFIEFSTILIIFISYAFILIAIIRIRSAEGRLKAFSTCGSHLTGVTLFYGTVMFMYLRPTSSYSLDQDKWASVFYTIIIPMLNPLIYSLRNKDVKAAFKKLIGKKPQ
A digest of the protocol:
as §1

Assay [3] deals with T3, Or5k16 (Mus musculus) (UniProt Q7TS48).
T3 sequence (whole entry): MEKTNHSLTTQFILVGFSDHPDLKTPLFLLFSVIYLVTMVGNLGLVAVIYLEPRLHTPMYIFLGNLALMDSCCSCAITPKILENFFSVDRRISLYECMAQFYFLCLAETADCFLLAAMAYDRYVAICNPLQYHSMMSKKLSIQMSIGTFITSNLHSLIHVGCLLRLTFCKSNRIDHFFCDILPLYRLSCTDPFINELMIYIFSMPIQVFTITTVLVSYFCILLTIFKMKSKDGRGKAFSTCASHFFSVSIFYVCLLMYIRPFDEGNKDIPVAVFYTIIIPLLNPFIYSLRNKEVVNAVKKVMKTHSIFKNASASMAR
Put shortly:
as §1

In assay [4] the target is T4, Or5an6 (Mus musculus) (UniProt Q8VFV4).
T4 sequence (whole entry): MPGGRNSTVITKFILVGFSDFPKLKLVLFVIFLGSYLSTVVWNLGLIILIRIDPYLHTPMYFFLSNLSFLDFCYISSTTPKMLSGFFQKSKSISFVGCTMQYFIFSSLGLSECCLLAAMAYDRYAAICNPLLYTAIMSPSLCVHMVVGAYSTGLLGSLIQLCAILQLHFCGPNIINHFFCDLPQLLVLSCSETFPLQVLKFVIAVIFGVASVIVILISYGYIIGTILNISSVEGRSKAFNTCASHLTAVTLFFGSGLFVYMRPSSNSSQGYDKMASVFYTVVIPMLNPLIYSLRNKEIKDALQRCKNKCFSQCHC
A digest of the protocol: as §1
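Note: active if original authors judged signal statistically different from baseline.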

`C=C(C)C1CCC2(C)OC2C1` (stereo not drawn): the “odorant receptor agonist call” value in assay [1] and in assay [2] was “inactive” in each case.

With `C=C(C)C1CCC(C)C(O)C1` (stereo not drawn), the “odorant receptor agonist call” value in assay [1] and in assay [2] was “inactive” in each case. Take `O=C(O)C1CCC1`: the “odorant receptor agonist call” value in assay [1] and in assay [2] was “inactive” each time.

Consider `CC(=O)OC1(C)CCC23CC1C(C)(C)C2CCC3C` (stereo not drawn), for which the “odorant receptor agonist call” value in assay [1] was “active”. The “odorant receptor agonist call” value in assay [2] was “inactive”. Consider `CC(C)CCN`, for which the “odorant receptor agonist call” value in assay [1] and in assay [2] was “inactive” each time.

Take `CCCCCC(C=O)=Cc1ccccc1`: the “odorant receptor agonist call” value in assay [1] and in assay [2] was “inactive” throughout. With `O=C(OCc1ccccc1)c1ccccc1O`, the “odorant receptor agonist call” value in assay [1] and in assay [2] was “inactive” each time.

Consider `CCCCCOC(=O)CCC`, for which the “odorant receptor agonist call” value in assay [1] and in assay [2] was “inactive” in each case. Turning to `CSSCc1ccco1`, the “odorant receptor agonist call” value in assay [1] and in assay [2] was “inactive” throughout. As to `CCCCCCCCCC=CC=O`, the “odorant receptor agonist call” value in assay [1] and in assay [2] was “inactive” throughout. For `CCCCCCC=CC=O`, the “odorant receptor agonist call” value in assay [1] and in assay [2] was “inactive” each time. As to `CCC(C)O` (stereo not drawn), the “odorant receptor agonist call” value in assay [1] and in assay [2] was “inactive” each time.

Turning to `CCCC=O`, the “odorant receptor agonist call” value in assay [1] and in assay [2] was “inactive” each time.

Regarding `CC(CC=O)CCCC(C)(C)O` (stereo not drawn), the “odorant receptor agonist call” value in assay [1] and in assay [2] was “inactive” in each case.

On to `C=CC(=C)CCC=C(C)CCC=C(C)C`, for which the “odorant receptor agonist call” value in assay [1] and in assay [2] was “inactive” throughout. In the case of `CCCO`, the “odorant receptor agonist call” value in assay [1] and in assay [2] was “inactive” each time.

Take `CCCCCCCOC(=O)C(C)C`: the “odorant receptor agonist call” value in assay [1] and in assay [2] was “inactive” in each case. Consider `CC(C)=C1CCC(C)CC1=O` (stereo not drawn), for which the “odorant receptor agonist call” value in assay [1] and in assay [2] was “inactive” throughout. Consider `CCCCCC(=Cc1ccccc1)C(OC)OC`, for which the “odorant receptor agonist call” value in assay [1] was “inactive”. Also, in assay [2], the “odorant receptor agonist call” value was “active”.

`CCSSCC`: the “odorant receptor agonist call” value in assay [1] and in assay [2] was “inactive” each time.

In the case of `C1CCOC1`, the “odorant receptor agonist call” value in assay [1] and in assay [2] was “inactive” throughout.

`CCN(CC)CC`: the “odorant receptor agonist call” value in assay [1] and in assay [2] was “inactive” throughout. In the case of `CCc1ncc(C)nc1CC`, the “odorant receptor agonist call” value in assay [1], in assay [2] and in assay [3] was “inactive” throughout. With `CSSSC`, the “odorant receptor agonist call” value in assay [1] and in assay [2] was “inactive” in each case. On to `CCOC(=O)CC(C)C`, for which the “odorant receptor agonist call” value in assay [1] and in assay [2] was “inactive” in each case.

Turning to `CCc1ccccc1O`, the “odorant receptor agonist call” value in assay [1] and in assay [2] was “inactive” in each case. On to `CCCCCC=CCCC=O`, for which the “odorant receptor agonist call” value in assay [1] and in assay [2] was “inactive” each time.

On to `Cc1cncc(C)n1`, for which the “odorant receptor agonist call” value in assay [3] is “inactive”. In the case of `Cc1nccnc1C`, the “odorant receptor agonist call” value in assay [3] is “inactive”. Take `CCCCCCCCCCCCCC(C)=O`: the “odorant receptor agonist call” value in assay [4] is “active”.
